Compounds with a hit are over-represented: about 2.2% of the library has one in this group of screens.
NF-kB expr up = NF-kB expression increase, human neuronal cells; NF-kB reporter expression; stronger effect = higher value; actives 1.6% (n = 190,000); fold change at 12.5 µM; AID 1239; in the data active = fold change above about 3.3
FLuc inh counter = counter-screen for luciferase assay inhibitors: firefly luciferase inhibition; P08659; ATPLite firefly luciferase biochemical luminescence, 10 min; inhibition, % at 10 µM; actives 1.5% (n = 200,000); AID 1006;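 active = inhibition above about 50% when tested at 10 µM, limit read from the data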
Target sequence (P08659 whole entry, looked up): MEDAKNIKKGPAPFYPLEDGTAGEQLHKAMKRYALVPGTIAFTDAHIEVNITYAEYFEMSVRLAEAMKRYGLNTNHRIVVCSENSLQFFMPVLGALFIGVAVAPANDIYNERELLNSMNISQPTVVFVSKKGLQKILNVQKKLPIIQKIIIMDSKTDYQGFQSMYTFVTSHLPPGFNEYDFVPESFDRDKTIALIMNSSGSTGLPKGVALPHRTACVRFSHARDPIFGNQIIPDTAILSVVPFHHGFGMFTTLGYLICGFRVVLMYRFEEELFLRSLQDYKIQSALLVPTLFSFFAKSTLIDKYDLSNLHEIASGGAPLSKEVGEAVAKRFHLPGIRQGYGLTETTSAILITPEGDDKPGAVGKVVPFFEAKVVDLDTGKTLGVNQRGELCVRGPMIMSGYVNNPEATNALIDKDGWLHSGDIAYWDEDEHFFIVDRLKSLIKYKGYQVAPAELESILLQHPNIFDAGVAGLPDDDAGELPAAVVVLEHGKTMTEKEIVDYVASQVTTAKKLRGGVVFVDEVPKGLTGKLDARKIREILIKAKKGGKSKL
APP 5'UTR act = APP 5'UTR luciferase reporter activation; SH-SY5Y APP 5'UTR luciferase reporter, luminescence; zero percent = DMSO vehicle wells; activation, % at 2 µM; actives 1% (n = 190,000);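 active = activation above a set limit, based on mean plus 3 SD of controls, cut at about 140% in these data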
FLuc act counter = affects firefly luciferase, flagging false hits in luciferase stimulation screens. 200,000 tested, under 10 active. ATPlite luciferase biochemical, luminescence, 10 min; 0 = ATP-free wells, 1 = DMSO control. activation factor at 10 µM. P08659;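 active = luciferase activation factor, scaled between plate controls, of at least 2 with compound at 10 µM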
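assay system = Luciferase/luciferin detection reagent, cell-free biochemical luciferase assay | also added = ATP substrate | times = 10 min post-reagent at room temperature | measured by = luminescence from luciferase reaction | measure = luciferase activation, seen as luminescence increase over controls | benchmarks = low control with PBS replacing ATP, high control enzyme plus ATP without compound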
PPC-1+TRAIL kill = kills PPC-1 cancer cells in the presence of TRAIL; actives 0.41% (n = 220,000); PPC-1 cells + TRAIL, ATPLite viability luminescence; cell killing (% activity), % at 4 µM or 5 µM; AID 1443;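 active = cell killing above 50% in the first pass at 4 µM, then a duplicate retest at 5 µM averaging 50% or more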;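 also: plate controls were cells with TRAIL plus DMSO for no effect and medium-only wells lacking cells for full effect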
C8 TRAIL sens = caspase-8 TRAIL sensitization; AID 624354; NB7+C8 cells + TRAIL, ATPlite viability luminescence; actives 1% (n = 360,000); inhibition (viability loss, TRAIL sensitization), % at 10 µM;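 active = compounds causing at least 50% loss of cell viability in the single-dose screen, relative to plate controls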
* marks the source's active call; other numbers are inactive results.

`Cc1cc(C)c2nc(SCC(=O)N3CC(=O)Nc4ccccc43)c(C#N)cc2c1` gave NF-kB expr up 3.5*, FLuc inh counter 6, APP 5'UTR act -96, FLuc act counter 0.9, PPC-1+TRAIL kill 32 and C8 TRAIL sens -2.
Screening O=C(O)Cc1ccc(NC(=O)c2ccc(NC(=O)c3ccco3)cc2)cc1 returned NF-kB expr up 1.3, FLuc inh counter 0, APP 5'UTR act -2, FLuc act counter 1, PPC-1+TRAIL kill -4 and C8 TRAIL sens 4.
COc1cccc(/C=N/Nc2nc(Nc3ccccc3)nc(-n3nc(C)cc3C)n2)c1O was read as NF-kB expr up 0.96, FLuc inh counter 5, APP 5'UTR act -79, FLuc act counter 1, PPC-1+TRAIL kill 0 and C8 TRAIL sens 61*.
For CC(=O)c1cc2c(C)c(C(=O)c3ccccc3)oc2cc1O the results were NF-kB expr up 4*, FLuc inh counter 44, APP 5'UTR act 156*, FLuc act counter 0.6, PPC-1+TRAIL kill 20 and C8 TRAIL sens 11.
`NNc1nc(-c2ccccc2Cl)nc2sc3c(c12)CCCC3` gave NF-kB expr up 3.3*, FLuc inh counter 82*, APP 5'UTR act 50, FLuc act counter 0.2, PPC-1+TRAIL kill 11 and C8 TRAIL sens 49.
C=CCn1c(C)cc(C2=NNC(=NCc3ccccc3)SC2)c1C was read as NF-kB expr up 2.8, FLuc inh counter 32, APP 5'UTR act 139*, FLuc act counter 0.7, PPC-1+TRAIL kill -11 and C8 TRAIL sens 22.
For Cc1cc(C=C2C(=O)c3ccccc3C2=O)c(C)n1-c1cccc(C(=O)O)c1 the results were NF-kB expr up 0.71, FLuc inh counter 37, APP 5'UTR act 40, FLuc act counter 0.6, PPC-1+TRAIL kill -1 and C8 TRAIL sens 12.
`O=C1NC[C@@H](CCCCN2C[C@H](Cc3ccc(O)cc3)N(CCc3ccc(O)cc3)C(=O)C2=O)N(CCc2ccccc2)C1=O` gave C8 TRAIL sens -5.
`O=C(CCC(=O)c1cccs1)c1cccs1` gave NF-kB expr up 5.2*, FLuc inh counter 22, APP 5'UTR act 131, FLuc act counter 0.8, PPC-1+TRAIL kill 19 and C8 TRAIL sens 14.
For COCCCn1c(SCC(=O)N2CCOCC2)nc2cc(Cl)ccc2c1=O the results were C8 TRAIL sens 6.
Cc1cc(N2CCOCC2)ccc1/C=C1/SC(=O)NC1=O was read as NF-kB expr up 5.3*, FLuc inh counter 21, APP 5'UTR act 37, FLuc act counter 0.8, PPC-1+TRAIL kill 20 and C8 TRAIL sens 11.
CCN(CC)CCN1C(=O)C(O)=C(C(=O)c2cc3cccc(OC)c3o2)C1c1cccs1 (stereo unspecified) was read as PPC-1+TRAIL kill 7.
For COc1cccc(N=Nc2ccc3ccccc3c2O)c1 the results were C8 TRAIL sens 57*.
Screening CCCNC(=O)c1cc(C2CCCN(C(=O)c3ccccc3)C2)on1 (stereo unspecified) returned C8 TRAIL sens -5.
Screening Cc1ccc(NC(=O)COC(=O)C(NS(=O)(=O)c2ccc(Cl)cc2)C(C)O)cc1C (stereo unspecified) returned NF-kB expr up 1.1, FLuc inh counter -3, APP 5'UTR act 2, FLuc act counter 1, PPC-1+TRAIL kill -7 and C8 TRAIL sens -1.
Screening CSc1ccc(CNC(=O)C2(C)CCN2C(C)C)cc1 (stereo unspecified) returned C8 TRAIL sens -6.
For O=C(c1cnn(-c2ccccc2)c1)c1cc(F)ccc1O the results were C8 TRAIL sens 5.
Screening CNc1ncc(C(=O)c2ccc(F)cc2)s1 returned NF-kB expr up 2, FLuc inh counter 14, APP 5'UTR act 39, FLuc act counter 0.9, PPC-1+TRAIL kill 17 and C8 TRAIL sens 0.
For CCOC(=O)c1ccc(NC(=O)Cn2ncc(Cl)c(Cl)c2=O)cc1 the results were NF-kB expr up 0.14, FLuc inh counter -7, APP 5'UTR act -96, FLuc act counter 1.1, PPC-1+TRAIL kill 9 and C8 TRAIL sens 6.
Screening O=C(N/N=C/c1ccc(O)c(O)c1)N/N=C/c1ccc(O)c(O)c1 returned C8 TRAIL sens 55*.
`Cc1[nH]c(=O)[nH]c(=O)c1CSCC(=O)OCC(=O)Nc1ccccn1` gave PPC-1+TRAIL kill 13 and C8 TRAIL sens -17.
O=C(O)c1ccc(CN2C(=O)c3cccc4c([N+](=O)[O-])ccc(c34)C2=O)cc1 was read as C8 TRAIL sens 58*.
